Test results: ChEMBL document CHEMBL1828531, “Pyrazol-3-propanoic acid derivatives as novel inhibitors of leukotriene biosynthesis in human neutrophils” (Eur J Med Chem, 2011)

What was measured:
[1] = Inhibition of mPGES1-mediated PGE2 production in IL1-beta stimulated human A549 cells after 15 mins; type: cell-based; settings: A549, 0.25 h
Summary of the method: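 Microsomes from IL-1β (1 ng/ml, 72 h) stimulated A549 cells, diluted in 0.1 M potassium phosphate pH 7.4 with 2.5 mM glutathione. Compound or 1% DMSO added, 15 min at 4 °C. Started with 20 µM PGH2 (final), 1 min at 4 °C. Stopped with FeCl2/citric acid containing 11β-PGE2 internal standard. PGE2 by RP-C18 solid-phase extraction and peak integration.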

[2] = target: T1, Polyunsaturated fatty acid 5-lipoxygenase (Homo sapiens) (UniProt P09917); assay: Inhibition of recombinant human 5-Lipoxygenase expressed in Escherichia coli lysate assessed as residual activity using arachidonic acid as substrate at 10 uM after 10 mins by HPLC analysis
T1 sequence (whole entry): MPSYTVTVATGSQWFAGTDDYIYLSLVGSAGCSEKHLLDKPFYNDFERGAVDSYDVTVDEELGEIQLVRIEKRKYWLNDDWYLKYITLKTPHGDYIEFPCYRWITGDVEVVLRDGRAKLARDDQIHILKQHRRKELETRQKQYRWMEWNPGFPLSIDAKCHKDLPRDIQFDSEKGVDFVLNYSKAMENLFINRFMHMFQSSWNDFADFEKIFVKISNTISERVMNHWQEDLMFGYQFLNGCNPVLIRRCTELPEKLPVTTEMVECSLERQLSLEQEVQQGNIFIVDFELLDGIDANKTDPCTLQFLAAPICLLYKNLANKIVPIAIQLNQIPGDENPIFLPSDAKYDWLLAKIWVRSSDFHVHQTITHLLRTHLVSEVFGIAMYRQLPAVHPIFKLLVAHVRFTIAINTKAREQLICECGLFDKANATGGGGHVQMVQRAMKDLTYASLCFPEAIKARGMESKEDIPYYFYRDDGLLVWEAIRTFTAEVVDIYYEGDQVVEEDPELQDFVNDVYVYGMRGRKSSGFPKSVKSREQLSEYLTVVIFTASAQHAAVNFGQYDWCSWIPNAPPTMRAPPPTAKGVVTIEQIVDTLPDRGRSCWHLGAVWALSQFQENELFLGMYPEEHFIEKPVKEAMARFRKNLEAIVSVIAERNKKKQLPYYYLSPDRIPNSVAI
Summary of the method: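 Human 5-LO expressed at 30 °C in E. coli MV1190 (pT3-5LO); lysate 40,000 g supernatant in PBS pH 7.4 with 1 mM EDTA. Preincubated with compound 10 min at 4 °C, warmed 30 s at 37 °C. Started with 2 mM CaCl2 plus 20 µM AA, 10 min at 37 °C. Methanol stop, HPLC. Residual % versus 0.3% DMSO vehicle, n = 3–5.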

[3] = target: T2, Polyunsaturated fatty acid 5-lipoxygenase (Homo sapiens, UniProt P09917); assay: Inhibition of 5-Lipoxygenase in arachidonic acid-stimulated human neutrophils after 15 mins by HPLC analysis in presence of A23187
T2 sequence (P09917 whole entry): T1 sequence (whole entry)
Summary of the method: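 Human neutrophils, 5 × 10^6/mL in PBS/glucose/1 mM CaCl2, preincubated 15 min at RT, then 2.5 µM A23187 plus 20 µM AA for 10 min at 37 °C. Methanol stop, PGB1 internal standard, HPLC of LTB4, its all-trans isomers and 5-H(p)ETE. Residual % versus 0.3% DMSO vehicle, mean ± SEM, n = 3–5. IC50 by linear interpolation from 4–5 concentrations.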

[4] = target: T3, Polyunsaturated fatty acid lipoxygenase ALOX15 (Homo sapiens, UniProt P16050); assay: Inhibition of 15-Lipoxygenase-mediated 15-HETE in human neutrophil after 15 mins by HPLC analysis
T3 sequence (P16050 whole entry): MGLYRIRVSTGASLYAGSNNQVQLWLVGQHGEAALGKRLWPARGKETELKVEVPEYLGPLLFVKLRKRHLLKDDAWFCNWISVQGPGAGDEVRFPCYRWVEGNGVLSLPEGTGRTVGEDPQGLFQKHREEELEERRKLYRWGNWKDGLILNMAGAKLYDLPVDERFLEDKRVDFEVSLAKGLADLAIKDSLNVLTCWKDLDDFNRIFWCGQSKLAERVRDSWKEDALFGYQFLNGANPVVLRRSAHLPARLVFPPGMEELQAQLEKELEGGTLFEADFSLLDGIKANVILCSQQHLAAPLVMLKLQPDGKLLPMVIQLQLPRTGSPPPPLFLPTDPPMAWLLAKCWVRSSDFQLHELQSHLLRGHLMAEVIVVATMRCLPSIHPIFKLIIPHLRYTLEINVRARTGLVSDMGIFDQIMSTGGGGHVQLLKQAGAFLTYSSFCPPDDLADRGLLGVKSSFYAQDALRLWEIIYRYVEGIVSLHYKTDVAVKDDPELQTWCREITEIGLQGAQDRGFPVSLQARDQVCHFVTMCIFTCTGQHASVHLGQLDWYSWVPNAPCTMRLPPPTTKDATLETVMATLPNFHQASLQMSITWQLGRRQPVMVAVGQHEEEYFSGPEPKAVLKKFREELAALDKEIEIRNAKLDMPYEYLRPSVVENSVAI
Summary of the method: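 Freshly isolated human blood neutrophils, 5 × 10^6/mL in PBS pH 7.4 with 1 mg/mL glucose and 1 mM CaCl2, preincubated with compound 15 min at RT. Stimulated with 2.5 µM A23187 plus 20 µM AA for 10 min at 37 °C. Stopped with methanol/HCl, PGB1 internal standard. 12-HETE or 15-HETE measured by HPLC. Residual activity tested at 30 µM.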

IC50 [1] | Activity [2] | IC50 [3] | IC50 [4] | SMILES
> 10 µM | 62.9% | 2.7 µM | > 10 µM | Cc1ccc(-c2cc(CCC(=O)N3CCN(Cc4ccc(C(C)(C)C)cc4)CC3)nn2-c2ccccc2)cc1
> 10 µM | 79.5% | 2.4 µM | > 10 µM | CCOC(=O)C1CCN(C(=O)CCc2cc(-c3ccc(C)cc3)n(-c3ccccc3)n2)CC1
> 10 µM | 83.4% | 8 µM | – | Cc1ccc(-c2cc(CCC(=O)Oc3ccc(C(C)C)cc3)nn2-c2ccc(Cl)nn2)cc1
> 10 µM | 103% | 1.6 µM | > 10 µM | CC(C)(C)c1ccc(CN2CCN(C(=O)CCc3cc(-c4ccc(F)cc4)n(-c4ccc(Cl)nn4)n3)CC2)cc1
> 10 µM | 84% | 15 µM | > 10 µM | CCOC(=O)C1CCN(C(=O)CCc2cc(-c3ccc(C(F)(F)F)cc3)n(-c3ccc(Cl)nn3)n2)CC1
> 10 µM | 86.1% | > 10 µM | > 10 µM | Cc1ccc(-c2cc(CCC(=O)Oc3ccc(C(C)C)cc3)nn2-c2ccc3ccccc3n2)cc1
> 10 µM | 92.6% | 2 µM | > 10 µM | Cc1ccc(-c2cc(CCC(=O)Oc3ccc(C(C)C)cc3)nn2-c2ccccc2)cc1
> 10 µM | 55.9% | 4 µM | > 10 µM | CCOC(=O)C1CCN(C(=O)CCc2cc(-c3ccc(C)cc3)n(-c3ccc4ccccc4n3)n2)CC1
> 10 µM | 115% | 3.5 µM | > 10 µM | Cc1ccc(-c2cc(CCC(=O)N3CCN(Cc4ccc(C(C)(C)C)cc4)CC3)nn2-c2ccc3ccccc3n2)cc1
